# Assay results as given in the EternaBench riboswitch data.
# Test system: MS2 coat protein
# Experiment: apparent Kd, MS2 coat protein; higher = weaker binding; RNA-MaP array; FMN 200 µM where present
# Summary of the method: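 Designs were transcribed by stalled E. coli RNA polymerase on Illumina sequencing-chip clusters. They were titrated with SNAP-549-labelled MS2 coat protein from 0.7 or 1.5 nM, doubling to 3 µM, in 100 mM Tris-HCl pH 7.5, 80 mM KCl, 4 mM MgCl2, BSA, DTT, yeast tRNA and Tween-20, without and then with constant ligand. The apparent Kd is the median of filtered per-cluster fits after normalisation of green signal to red-channel RNA signal and control-cluster median Fmax.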
# [1] = designed as: ON switch for flavin mononucleotide, no ligand
# [2] = ligand present: flavin mononucleotide, designed as: ON switch for flavin mononucleotide
# [3] = designed as: OFF switch for flavin mononucleotide, no ligand
# [4] = ligand present: flavin mononucleotide, designed as: OFF switch for flavin mononucleotide
Sequence,apparent Kd [1],apparent Kd [2],apparent Kd [3],apparent Kd [4]
CCGGUGGCGCUAGUGGUGACUGCACAGGAUAUAGCGCUCACAUGAGGAUCACCCAUGUAAGGACGCUAGAAGGGUGAAAGUAUA,0.0599 µM,0.0199 µM,–,–
CCUAAGGACACAGGAUAUAGCGCGGUGGCUGGGCUCCAACGGCGAGCGACGCUAGAAGGGUGACCACAUGAGGAUCACCCAUGU,0.517 µM,0.122 µM,–,–
CCUAAGGAGACAGGAUAUAGUGUGGUGGCCGGGCUCCCACGGCGAGCGGCACUAGAAGGGUCACUACAUGAGGAUCACCCAUGU,0.0303 µM,0.0156 µM,–,–
CCUACAUAUUUUAAGUAUGAUUAACUAGAAGGUAGAUACAUGAGGAUCACCCAUGUUUAGAGAUCUAAGGAUAUAGUAUGUAGC,0.0133 µM,0.00945 µM,–,–
CCUAUACAUGAGGAUCACCCAUGUCAGGAUAUGGACAGCUACGUCAUAGGACGUAGCACCAGAAGGGACUGGCA,–,–,0.0501 µM,0.13 µM
CCUCAACAGUAGGAUAUCAUAUAACUAUUGUGAUGAGAAGGACUGACAUGAGGAUCACCCAUGUUAACGUGAUA,–,–,0.018 µM,0.0249 µM
CCUCCGUAUGAGGAUAUCGUCCAGGAAACUGGACGAGAAGGCAUGACAUGAGGAUCACCCAUGUUAAAGUGAUG,–,–,0.0214 µM,0.0584 µM
CCUCGACAUGAGGAUCACCCAUGUCAGGAUAUUGUGUUUCGGGUUUUUUACCUUUAGGCAAGAAGGGAUGUGUG,–,–,0.0158 µM,0.0224 µM
CCUCGACAUGAGGAUCACCCAUGUCAGGAUAUUGUGUUUUGGGUUUUUUACCUUUUGGCAAGAAGGGAUGUGUG,–,–,0.0155 µM,0.0191 µM
CCUCGGAGUAAGGAUAUCAAUUUGUAGAUAGAUUGAGAAGGUACUACAUGAGGAUCACCCAUGUCCCGUCUCAA,–,–,0.0147 µM,0.0164 µM
CCUCUACAUGAGGAUCACCCAUGUCAGGAUAUCGUGUGUUUUUUUUCGGCCGCGCGUGCGAGAAGGGACGUCUU,–,–,0.0319 µM,0.032 µM
CCUCUACAUGAGGAUCACCCAUGUGAGGAUAUCAAAGCCAGAGCGGAUCUCUGGUCCAUGAGAAGGUGCAUGGU,–,–,0.0204 µM,0.0896 µM
CCUCUGUAAGGAUAUACGGAGACCACUGGAAUCAGUGGAAAGUAGAAGGUACAUGAGGAUCACCCAUGUGAGAA,–,–,0.0866 µM,0.151 µM
CCUGGUUGGUAAGGAUAUCCUACACUGUUCUGACCCGUGCAAGCUACAUGAGGAUCACCCAUGUGGGAGAAGGUGCGUCAACGC,–,–,0.0126 µM,0.0117 µM
CCUGUCGCAUGAGGAUAUGGUCAGCUUUGCUGACCAGAAGGCAUGUCAAUAGACAUGAGGAUCACCCAUGUAGUUAAGACAGGA,0.615 µM,0.0467 µM,–,–
CCUUUAAAGAUCCAAAAUUUCAACAUGAGGAUCACCCAUGUGCAGGAUAUCGUGCCAGUGAUGUACGAGAAGGGCAGACUCUGC,–,–,0.119 µM,0.149 µM
CGAAGUCCGUAGAAGGGUGACAUGAGGAUCACCCAUGUGCGAGCCGAGGGAGUCAGCGGCUCGCCACAGGAUAUACGGAUCACG,0.0171 µM,0.0617 µM,–,–
CGACAAGUCGUAGGAUAUGGUGAUGUACAUGAGGAUCACCCAUGUCCGUCUUCUCUCACAAGAUGCCAGAAGGGCGACUUCCGG,0.676 µM,0.404 µM,–,–
CGACACCAGACAGGAUAUGCUGGACUUUGUCCAGCAGAAGGGUCUAAACAUGAGGAUCACCCAUGUAUGGUGUCGAAAUUUAAU,0.0511 µM,0.00806 µM,–,–
CGAGACCUCACAGGAUAUGCUGGACUUUGUCCAGCAGAAGGGUGAAAACAUGAGGAUCACCCAUGUAUGGUCUCCAAAUUUAAA,0.182 µM,0.0136 µM,–,–
CGAUAGGACAGAGGAUAUACACAUGAGGAUCACCCAUGUGAUUUCAGCGCGAAAGCGCCAAACAUGUAGAAGGCUGUCCUAUCG,–,–,0.0259 µM,0.0106 µM
CGAUAGGACAGAGGAUAUGCCGAUAGGAUCUACUAUCGAAGAAUCCUCACAUGAGGAUCACCCAUGUAGAAGGCUGUCCUAUCU,–,–,0.0079 µM,0.0381 µM
CGAUAGUGUAGUUAUCCGUAGCGAACAUGAGGAUCACCCAUGUAGGAUAUGUUACUAAACUAGUAACAGAAGGGCGUGAGUCUU,–,–,0.0302 µM,0.0306 µM
CGAUAUAUGAAGGGCGAACGCGCACAUGAGGAUCACCCAUGUAGAAGGCGAUCCGCAACGCGGAUCGAGGAUAUAUAGUAUACG,–,–,0.0327 µM,0.034 µM
CGAUAUAUGAAGGGCUAAUGCCCACAUGAGGAUCACCCAUGUAGAAGGCGAUCCGCAACGCGGAUCGAGGAUAUAUAGUAUACA,–,–,0.00902 µM,0.00966 µM
CGAUAUUAUGCAGGAUAUCUUUCUUGAAUGAGGAGAGAAGGGCAUAGGGAGACAUAAGCCUUAUUACAUGAGGAUCACCCAUGU,–,–,0.0109 µM,0.0095 µM
CGAUAUUAUGUCAGGAUAUACAUUGCGAAAGCAAUGUAGAAGGGACAUGAGGAUCACCCAUGUCCUAACUAUCG,–,–,0.0125 µM,0.0142 µM
CGAUCGGAAGGAUAUACACCUCACGUCAAACGGACAACCGGACAUGAGGAUCACCCAUGUAGAAGGUCCAAAAU,–,–,0.0726 µM,0.238 µM

Sequence,apparent Kd [1],apparent Kd [2],apparent Kd [3],apparent Kd [4]
CGAUGCAGAGGAUAUACAUGAGGAUCACCCAUGUACCUACUCGGGCGUCCUCUUAGAUGUAGAAGGCUGACACU,–,–,0.0626 µM,0.072 µM
CGAUGGCAUGUAGGAUAUCGAGCUCAAAGAGCUCGAGAAGGACAUGAGGAUCACCCAUGUGCUCACAGACAGUGAGCGCUAUCG,–,–,0.0312 µM,0.156 µM
CGCAACAUACAGAAGGAGUAAAUUAGAAGUGUACUAGGAUAUGUAAACAUGAGGAUCACCCAUGUCGAAUGUGUUAUAGUUGCG,–,–,0.00824 µM,0.00853 µM
CGCAAUAUACAGAAGGAGUUAUUUAGAGGAUUACUAGGAUAUGUUCACAUGAGGAUCACCCAUGUCAUAUUGGGAUUUAUUGCG,–,–,0.01 µM,0.0103 µM
CGCAAUAUACAGAAGGAGUUAUUUAGAGGUUUACUAGGAUAUGUUCACAUGAGGAUCACCCAUGUCAUAUGGAGUUUUAUUGCG,–,–,0.00925 µM,0.00833 µM
CGCACUAUACAUGAGGAUCACCCAUGUUAACUUUAGCUAUUCAGAAGGCAUAAAUAGAGAUUAAAUGAGGAUAUGAUUAGUGCG,0.0886 µM,0.0283 µM,–,–
CGCACUGAUAGAGGAUAUGUUUUACAUGAGGAUCACCCAUGUGUACAUGGAUUAAUAUAUAAGUAACAGAAGGCUAUUUGUGCG,–,–,0.0189 µM,0.0151 µM
CGCACUGUACAUGAGGAUCACCCAUGUUAAUAUGAGGUAGUCAGAAGGCAUUGUUUGAGAUAUUAUGAGGAUAUGAUUAGUGCG,0.11 µM,0.0289 µM,–,–
CGCACUUAGCGAGGAUAUGUUAAACAUGAGGAUCACCCAUGUGAUUUAGUAUCAAUAUUAGUGAAACAGAAGGCGCUUAGUGCG,–,–,0.014 µM,0.0132 µM
CGCACUUAGCGAGGAUAUGUUAAACAUGAGGAUCACCCAUGUGAUUUAGUAUCAAUUUUAGUGAAACAGAAGGCGCUUAGUGCG,–,–,0.0176 µM,0.0149 µM
CGCACUUAUAGAGGAUAUGUUGUACAUGAGGAUCACCCAUGUGUUUUUGUAUCAAUAUUAGUGAAACAGAAGGCUAUUUGUGCG,–,–,0.00576 µM,0.00496 µM
CGCAGACAUUGGACCUGGUAACAUGAGGAUCACCCAUGUAUCAGAAGGUACUUAUAGAGAUUAAGUAAGGAUAUGAAGUUUGUG,0.00534 µM,0.00655 µM,–,–
CGCCAGUGAGGAUAUCCAUCUGGAUCAGACUAGAUCCUGAUGGAGAAGGCACAUGAGGAUCACCCAUGUCGGCG,–,–,0.0185 µM,0.0195 µM
CGCGAAAGAUUAUUAUGAAUAAACAUGAGGAUCACCCAUGUAUAGGAUAUGCAGUGGAAUACACUGCAGAAGGAUACAUACGCG,–,–,0.0222 µM,0.123 µM
CGCUAAGAGAACGAUACGAGAAGACAUGAGGAUCACCCAUGUAGAAGGACAACGGAAUAAACGUUGUAGGAUAUACACUUAGCG,–,–,0.015 µM,0.0206 µM
CGCUAAGAGAACUAUUCGAGAAGACAUGAGGAUCACCCAUGUAGAAGGACAACGGAAUAAACGUUGUAGGAUAUACACUUAGCG,–,–,0.00936 µM,0.00897 µM
CGCUACACCCAGAAGGACAUGAGGAUCACCCAUGUAGGAUAUGGGAGACACAGUCCCGUGUAGAGAAACUACGCUAGUGUAGCG,0.344 µM,0.112 µM,–,–
CGCUACGUUUCGUAGCAGCUAGGUGAGGAUAUUCAAUUUUUCACAUGAGGAUCACCCAUGUAUGUGAAGAAGGCGCCUAGAAAA,0.011 µM,0.00478 µM,–,–
CGCUACGUUUCGUAGCAGUGUCAUCGAGAAGGCCCUGACAUGAGGAUCACCCAUGUUCCAAAAUGGGAGGAUAUCGAUGAUACA,0.00489 µM,0.00499 µM,–,–
CGCUACUACCAGAAGGACAUGAGGAUCACCCAUGUAGGAUAUGGGUUACACGUUCCUGUGUUAAGUUACUACGCUACGUAUGCG,0.419 µM,0.0202 µM,–,–
CGGAACAUGAGGAUCACCCAUGUAGCUACUUAAAGGUGCUACAGAAGGGACAUUGCGCGUCAUGGUCAGGAUAUGUAGGGCGGA,0.148 µM,0.0624 µM,–,–
CGGAUGUGAGGAUAUACAUGAGGAUCACCCAUGUGAGCCAGCUAGCUGACUGGCUCAUGUAGAAGGCACGUCUG,–,–,0.0503 µM,0.12 µM
CGGCAAUGACGAGGAUAUAGACAUGAGGAUCACCCAUGUAACAGUAUUACAGGGCGUCUUCUCAGCUAGAAGGCGUUCUAUGCC,–,–,0.0373 µM,0.0884 µM
CGGCGGAAAGGAUAUGCAGUAAUAUCAAAAUGUGGGCCACGACAUGAGGAUCACCCAUGUAGAAGGUUCAGCCA,–,–,0.016 µM,0.0136 µM
CGGGAGUCAGGAUAUACGAACAUGUCGCCAGAUGUCAUGGUACAUGAGGAUCACCCAUGUAGAAGGGAGGCGGU,–,–,0.0506 µM,0.0305 µM
CGGGCUGCCAGAGGAUAAUGGACAUGAGGAUCACCCAUGUGUCAGGAUAUGGGUUUCACAUGGACUCAGAAGGGACCAGCCCAA,0.101 µM,0.0249 µM,–,–
CGGUACUUAGGAUAUACAUGAGGAUCACCCAUGUAGAGAAGGUGGGUGCCGUCCUGUAGUAGAAGGAAGAAUCG,–,–,0.0469 µM,0.0558 µM
